According to ChEMBL document CHEMBL1125805, “Cholecystokinin antagonists: (R)-tryptophan-based hybrid antagonists of high affinity and selectivity for CCK-A receptors” (J Med Chem, 1991):

Columns and labels:
Cavia porcellus [1] = organism: Cavia porcellus; assay: Inhibition of CCK-8-stimulated amylase release; assay type: functional
[2] = target: T1, Cholecystokinin receptor type A (Cavia porcellus, UniProt Q63931); assay: Inhibition of [125I]Bolton-Hunter CCK-8 binding to cholecystokinin type A receptor in guinea pig pancreatic membranes.; assay type: cell membranes
T1 sequence (Q63931 whole entry): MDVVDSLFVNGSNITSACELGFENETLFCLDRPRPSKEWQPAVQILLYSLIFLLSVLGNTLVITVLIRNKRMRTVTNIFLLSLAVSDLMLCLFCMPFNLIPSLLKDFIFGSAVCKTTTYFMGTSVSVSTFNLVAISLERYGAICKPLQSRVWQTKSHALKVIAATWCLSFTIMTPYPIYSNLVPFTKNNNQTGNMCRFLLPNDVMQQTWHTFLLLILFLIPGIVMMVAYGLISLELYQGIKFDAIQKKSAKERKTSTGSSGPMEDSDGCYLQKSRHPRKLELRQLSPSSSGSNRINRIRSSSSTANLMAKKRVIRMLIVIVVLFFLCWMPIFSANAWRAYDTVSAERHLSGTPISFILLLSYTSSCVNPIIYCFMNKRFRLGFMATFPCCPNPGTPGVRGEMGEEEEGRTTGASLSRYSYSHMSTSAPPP

Cavia porcellus [3] = organism: Cavia porcellus; assay: The compound was tested for the inhibition of CCK-8-stimulated amylase release; assay type: functional
Outline: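 Amylase release was stimulated with CCK-8 at 3 × 10⁻¹⁰ M as the reference concentration, following a published procedure. Inhibition by test compounds gave IC50 values.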

| SMILES | IC50 (Cavia porcellus [1]) | IC50 [2] | IC50 (Cavia porcellus [3]) |
| --- | --- | --- | --- |
| CCCCCN(CCCCC)C(=O)[C@H](Cc1c[nH]c2ccccc12)NC(=O)c1cc2ccccc2[nH]1 | < 30000 nM | 520 nM | – |
| CCCCCN(CCCCC)C(=O)[C@@H](Cc1c[nH]c2ccccc12)NC(=O)c1ccc2ccccc2c1 | 360 nM | 29 nM | – |
| CCCCCN(CCCCC)C(=O)[C@@H](Cc1c[nH]c2ccccc12)NC(=O)c1ccc[nH]1 | > 100000 nM | – | – |
| C[C@H](NC(=O)[C@@H](Cc1c[nH]c2ccccc12)NC(=O)c1cnc2ccccc2c1)c1ccccc1 | – | 180 nM | – |
| CCCCCN(CCCCC)C(=O)C(Cc1c[nH]c2ccc(OCc3ccccc3)cc12)NC(=O)c1cnc2ccccc2c1 (configuration not stated) | < 100000 nM | – | – |
| CCCCCN(CCCCC)C(=O)[C@H](Cc1c[nH]c2ccc(F)cc12)NC(=O)c1cnc2ccccc2c1 | > 100000 nM | 48 nM | – |
| CCCCCN(CCCCC)C(=O)[C@@H](Cc1c[nH]c2ccccc12)NC(=O)c1cc(O)c2cccc(O)c2n1 | 46 nM | – | – |
| CCCCCN(CCCCC)C(=O)[C@@H](Cc1c[nH]c2ccccc12)NC(=O)c1ccc2cc(O)ccc2c1 | 100000 nM | – | – |
| CCCCCN(CCCCC)C(=O)[C@@H](CC1C(=O)Nc2ccccc21)NC(=O)c1cnc2ccccc2c1 (some centres not stated) | 62 nM | 46 nM | – |
| CCCCCN(CCCCC)C(=O)[C@@H](Cc1c[nH]c2ccccc12)NC(=O)c1cc2ccccc2cn1 | < 100000 nM | 880 nM | – |
| CCOC(=O)CN(Cc1ccccc1)C(=O)[C@@H](Cc1c[nH]c2ccccc12)NC(=O)c1cnc2ccccc2c1 | – | 400 nM | – |
| CCCCCN(CCCCC)C(=O)[C@@H](Cc1c[nH]c2ccccc12)NC(=O)c1ccc(Cl)c(Cl)c1 | 2500 nM | 190 nM | – |
| CCCCCN(CCCCC)C(=O)[C@H](Cc1c[nH]c2ccccc12)NC(=O)Nc1cccc(C)c1 | < 100000 nM | 1500 nM | – |
| CCCCCN(CCCCC)C(=O)[C@@H](Cc1c[nH]c2ccccc12)NC(=O)Nc1cccc(C)c1 | > 30000 nM | 1100 nM | – |
| CCCCCN(CCCCC)C(=O)[C@H](Cc1c[nH]c2ccccc12)NC(=O)c1cnc2ccccc2c1 | < 100000 nM | – | – |
| CCCCCN(CCCCC)C(=O)[C@@H](Cc1c[nH]c2ccccc12)NC(=O)c1cnc2ccccc2c1 | 43 nM | – | – |
| CCCCCN(CCCCC)C(=O)[C@H](Cc1c[nH]c2ccccc12)NC(=O)c1ccc(Cl)c(Cl)c1 | > 30000 nM | 670 nM | – |
| CCCCCN(CCCCC)C(=O)[C@@H](Cc1c[nH]c2ccccc12)NC(=O)c1ccc2ncccc2c1 | < 10000 nM | 239 nM | – |
| CCCCCN(CCCCC)C(=O)[C@@H](Cc1c[nH]c2ccccc12)NC(=O)Nc1ccc(Cl)cc1 | – | 4200 nM | – |
| CCCCCN(CCCCC)C(=O)[C@@H](Cc1c[nH]c2ccccc12)NC(=O)c1cc(O)c2ccccc2n1 | 110 nM | 51 nM | – |

| SMILES | IC50 (Cavia porcellus [1]) | IC50 [2] | IC50 (Cavia porcellus [3]) |
| --- | --- | --- | --- |
| CCCCCN(CCCCC)C(=O)[C@@H](Cc1c[nH]c2ccccc12)NC(=O)c1cccnc1 | > 100000 nM | 14600 nM | – |
| CCCCCN(CCCCC)C(=O)[C@@H](CCC(=O)O)NC(=O)c1cc(O)c2cccc(O)c2n1 | 106 nM | 7 nM | – |
| CCCCCN(CCCCC)C(=O)[C@H](Cc1c[nH]c2ccccc12)NC(=O)c1ccc(Cl)cc1 | < 30000 nM | 475 nM | – |
| CCCCCN(CCCCC)C(=O)[C@@H](Cc1c[nH]c2ccccc12)NC(=O)c1ccc2cccc(O)c2n1 | < 100000 nM | 390 nM | – |
| C[C@@H](NC(=O)[C@@H](Cc1c[nH]c2ccccc12)NC(=O)c1cnc2ccccc2c1)c1ccccc1 | – | 810 nM | > 10000 nM |
| CCCCCN(CCCCC)C(=O)[C@@H](Cc1c[nH]c2ccccc12)NC(=O)c1c[nH]c2ccccc12 | < 10000 nM | 430 nM | – |
| CCCCCN(CCCCC)C(=O)[C@@H](Cc1c[nH]c2ccc(O)cc12)NC(=O)c1cnc2ccccc2c1 | 27 nM | 11 nM | – |
| CCCCCN(CCCCC)C(=O)[C@@H](Cc1c[nH]c2ccccc12)NC(=O)c1ccc2ccccc2n1 | 1300 nM | 120 nM | – |
| CN(Cc1ccccc1)C(=O)[C@@H](Cc1c[nH]c2ccccc12)NC(=O)c1cnc2ccccc2c1 | – | 600 nM | – |
| CCCCCN(CCCCC)C(=O)[C@@H](Cc1c(Sc2ccccc2[N+](=O)[O-])[nH]c2ccccc12)NC(=O)c1cnc2ccccc2c1 | < 100000 nM | – | – |
| CCCCCN(CCCCC)C(=O)[C@@H](Cc1c[nH]c2ccccc12)NC(=O)c1nccc2ccccc12 | > 100000 nM | – | – |
| CCCCCN(CCCCC)C(=O)[C@@H](Cc1c[nH]c2ccccc12)NC(=O)c1ccc(Cl)cc1 | < 10000 nM | 370 nM | – |
| CCCCCN(CCCCC)C(=O)[C@H](Cc1c[nH]c2ccccc12)NC(=O)Nc1ccc(C)cc1 | – | > 10000 nM | – |
| CCCCCN(CCCCC)C(=O)[C@H](Cc1c[nH]c2ccccc12)NC(=O)Nc1ccc(Cl)cc1 | – | > 10000 nM | – |
| CCCCCN(CCCCC)C(=O)[C@@H](Cc1c[nH]c2ccccc12)NC(=O)c1cc2cc(F)ccc2[nH]1 | < 100000 nM | 155 nM | – |
| CCCCCN(CCCCC)C(=O)[C@@H](Cc1c[nH]c2ccccc12)NC(=O)c1cccc2ccccc12 | < 30000 nM | 500 nM | – |
| CCCCCN(CCCCC)C(=O)[C@@H](Cc1c[nH]c2ccccc12)NC(=O)/C=C/c1cccnc1 | < 100000 nM | > 1000 nM | – |
| CCCCCN(CCCCC)C(=O)[C@@H](Cc1c[nH]c2ccccc12)NC(=O)c1cc2ccccc2[nH]1 | 670 nM | – | – |
| O=C(N[C@@H](Cc1c[nH]c2ccccc12)C(=O)O)c1ccc(Cl)cc1 [BENZOTRIPT] | – | > 100000 nM | – |
